Active and inactive are the calls of the source. The calls are words filed in the database; no cut-off is given here.
Columns and labels:
[1] = molecular target: T1, Tyrosine-protein phosphatase non-receptor type 11 (Homo sapiens) (UniProt Q06124); assay: Mixed type inhibition of human wild-type full length SHP2 assessed as substrate [Et] at 20 uM using H-Glu-Phe-pTyr-Ala-Glu-Val-Gly-Arg-Ser-Pro-Pro-Asp-Pro-Ala-Lys as substrate by Lineweaver-Burk plot analysis (reference value: 0.029 uM)
T1 sequence (whole entry): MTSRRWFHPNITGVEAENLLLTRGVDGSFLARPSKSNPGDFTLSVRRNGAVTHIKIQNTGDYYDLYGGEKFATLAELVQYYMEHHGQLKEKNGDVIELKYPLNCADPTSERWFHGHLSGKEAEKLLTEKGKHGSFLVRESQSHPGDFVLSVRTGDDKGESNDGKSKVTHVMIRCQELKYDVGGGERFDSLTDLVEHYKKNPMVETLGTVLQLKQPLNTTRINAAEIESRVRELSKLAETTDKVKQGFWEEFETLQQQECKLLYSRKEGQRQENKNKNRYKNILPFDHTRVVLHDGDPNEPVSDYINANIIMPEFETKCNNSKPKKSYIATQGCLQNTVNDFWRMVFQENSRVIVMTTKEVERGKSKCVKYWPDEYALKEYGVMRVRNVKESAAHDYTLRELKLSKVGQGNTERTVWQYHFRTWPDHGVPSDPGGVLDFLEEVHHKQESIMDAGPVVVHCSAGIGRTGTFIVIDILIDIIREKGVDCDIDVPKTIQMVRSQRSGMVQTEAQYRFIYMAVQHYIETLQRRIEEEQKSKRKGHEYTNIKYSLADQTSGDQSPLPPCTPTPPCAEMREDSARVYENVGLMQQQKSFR

[2] = molecular target: T1, Tyrosine-protein phosphatase non-receptor type 11 (Homo sapiens); assay: Binding affinity to His-tagged SHP2 (unknown origin) assessed as melting temperature at 5 uM measured every 50 secs by thermal shift assay (reference value: 43.5 +/- 0.95 degC)
[3] = system: NCI-H596; assay: Growth inhibition of human NCI-H596 cells after 48 hrs by cell proliferation-based assay; assay type: functional
Outline: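 H661 (PTPN11 N58S/+) and H596 (WT PTPN11) lung cancer cells exposed to a concentration series for 48 h, DMSO as control. Cell number measured by One Solution proliferation assay. Triplicates from one of three repeated experiments.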

[4] = system: T2, Tyrosine-protein phosphatase non-receptor type 11 (Homo sapiens), Q06124 [E76K]; assay: Inhibition of Ptpn11 E76K mutant in bone marrow cells isolated from JMML patient assessed as inhibition of GM-CSF-induced colony forming units at 1.25 to 5 uM after 14 days by inverted microscopy; assay type: cell-based
T2 sequence (whole entry): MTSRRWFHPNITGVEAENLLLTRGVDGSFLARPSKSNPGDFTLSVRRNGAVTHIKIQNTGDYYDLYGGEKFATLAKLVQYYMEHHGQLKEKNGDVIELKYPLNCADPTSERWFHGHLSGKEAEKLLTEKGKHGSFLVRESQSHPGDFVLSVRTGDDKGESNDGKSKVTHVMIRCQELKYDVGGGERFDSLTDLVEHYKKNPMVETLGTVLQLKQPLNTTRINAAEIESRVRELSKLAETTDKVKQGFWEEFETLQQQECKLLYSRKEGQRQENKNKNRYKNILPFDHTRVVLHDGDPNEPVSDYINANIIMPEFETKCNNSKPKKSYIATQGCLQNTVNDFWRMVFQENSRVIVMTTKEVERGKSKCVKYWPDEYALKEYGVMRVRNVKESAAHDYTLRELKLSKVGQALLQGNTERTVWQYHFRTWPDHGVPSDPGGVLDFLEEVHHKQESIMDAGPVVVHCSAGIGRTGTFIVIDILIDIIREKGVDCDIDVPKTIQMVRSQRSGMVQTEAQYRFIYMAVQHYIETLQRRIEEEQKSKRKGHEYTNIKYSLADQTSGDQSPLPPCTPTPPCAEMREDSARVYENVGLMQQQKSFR
Outline: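 JMML patient splenocytes, marrow or blood cells (PTPN11 E76K/+), 5×10⁴ cells/mL, with healthy apheresis controls. Plated in 0.9% methylcellulose IMDM with 30% FBS, glutamine, β-mercaptoethanol and GM-CSF 1.0 ng/mL, plus compound or DMSO. Myeloid colonies counted at 14 days, 37 °C, 5% CO2, normalized to DMSO.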

[5] = molecular target: T1, Tyrosine-protein phosphatase non-receptor type 11 (Homo sapiens); assay: Inhibition of wild type recombinant human SHP2 at 50 uM using H-Glu-Phe-pTyr-Ala-Glu-Val-Gly-Arg-Ser-Pro-Pro-Asp-Pro-Ala-Lys as substrate preincubated for 30 mins followed by substrate addition and measured after 30 mins by Malachite Green-reagent based assay
Outline: (§1)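 Full-length SHP2 or SHP1 (0.1 µg) preincubated with compound 30 min at room temperature in 25 mM Tris-HCl pH 7.4, 50 mM NaCl, 5 mM DTT, 2.5 mM EDTA. Phospho-peptide substrate added to 50 µM final; 30 min at 30 °C. Released phosphate read by Malachite Green at OD620. IC50 from six concentrations; three experiments.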

[6] = molecular target: T1, Tyrosine-protein phosphatase non-receptor type 11 (Homo sapiens); assay: Ratio of IC50 for inhibition of recombinant full length human GST-tagged SHP2 PTP domain using pNPP as substrate pre-incubated for 15 mins before pNPP substrate addition and measured after 15 mins to IC50 for inhibition of wild type recombinant human SHP2 using H-Glu-Phe-pTyr-Ala-Glu-Val-Gly-Arg-Ser-Pro-Pro-Asp-Pro-Ala-Lys as substrate preincubated for 30 mins followed by substrate addition and measured after 30 mins by Malachite Green-reagent based assay
[7] = molecular target: T1, Tyrosine-protein phosphatase non-receptor type 11 (Homo sapiens); assay: Inhibition of human wild-type full length SHP2 at 20 uM using H-Glu-Phe-pTyr-Ala-Glu-Val-Gly-Arg-Ser-ProPro-Asp-Pro-Ala-Lys as substrate in presence of 0.001% Triton X; outline: as §1
[8] = molecular target: T1, Tyrosine-protein phosphatase non-receptor type 11 (Homo sapiens); assay: Inhibition of human wild-type full length SHP2 at 20 uM using H-Glu-Phe-pTyr-Ala-Glu-Val-Gly-Arg-Ser-ProPro-Asp-Pro-Ala-Lys as substrate in presence of 0.001% Triton X

Activity [1]: 0.029 µM
Tm [2]: 46.3 °C
inhibition [4]: Active
inhibition [5]: Active
Ratio IC50 [6]: > 2
inhibition [7]: Active
inhibition [8]: Active
Structure (SMILES): CCOc1cc(O)c(C(=O)/C=C/c2ccc(Cl)cc2Cl)cc1CN1CCC=C(n2c(=O)[nH]c3ccccc32)C1
growth inhibition (GI) [3]: Dose-dependent effect

Reference: ChEMBL document CHEMBL4422612, “Small Molecule Inhibitor that Stabilizes the Autoinhibited Conformation of the Oncogenic Tyrosine Phosphatase SHP2” (J Med Chem, 2019)
